These results are taken from ChEMBL document CHEMBL3739330, “Phenolic group on A-ring is key for dracoflavan B as a selective noncompetitive inhibitor of α-amylase” (Bioorg Med Chem, 2015).

Assay [1] concerns the target T1, Pancreatic alpha-amylase (Sus scrofa, UniProt P00690).
T1 sequence (P00690 whole entry): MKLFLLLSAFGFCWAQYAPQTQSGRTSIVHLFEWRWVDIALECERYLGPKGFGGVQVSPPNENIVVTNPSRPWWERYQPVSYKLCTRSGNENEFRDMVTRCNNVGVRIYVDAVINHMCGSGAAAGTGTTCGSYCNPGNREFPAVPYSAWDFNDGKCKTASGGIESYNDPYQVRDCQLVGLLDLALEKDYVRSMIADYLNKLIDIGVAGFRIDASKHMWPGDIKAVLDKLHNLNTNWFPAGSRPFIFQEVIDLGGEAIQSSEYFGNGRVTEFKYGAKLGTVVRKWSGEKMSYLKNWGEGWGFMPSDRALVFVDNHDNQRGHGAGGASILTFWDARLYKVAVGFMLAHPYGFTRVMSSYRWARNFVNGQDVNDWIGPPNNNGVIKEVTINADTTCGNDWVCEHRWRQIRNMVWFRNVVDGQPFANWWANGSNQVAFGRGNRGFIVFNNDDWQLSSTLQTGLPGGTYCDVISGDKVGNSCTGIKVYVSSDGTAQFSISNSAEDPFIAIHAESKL
The assay is described as follows: Inhibition of porcine pancreatic alpha-amylase assessed as starch digestion up to 120 mins by turbidity assay.

Assay [2] is filed under the species Rattus norvegicus. The assay can be described thus: Inhibition of rat intestine alpha-glucosidase assessed as starch digestion by turbidity assay.
For assay [3], the target named is T2, Pancreatic alpha-amylase (Sus scrofa) (UniProt P00690).
T2 sequence (whole entry): T1 sequence (P00690 whole entry)
The assay can be described thus: Inhibition of porcine pancreatic alpha-amylase assessed as starch digestion up to 370 uM up to 120 mins by turbidity assay.

For assay [4], the target named is Alpha-amylase (Bacillus subtilis (strain 168), UniProt P00691). The assay can be described thus: Inhibition of Bacillus subtilis alpha-amylase.
The target in assay [5] is T1, Pancreatic alpha-amylase. The assay can be described thus: Non-competitive inhibition of porcine pancreatic alpha-amylase by Lineweaver-Burk plot analysis. In a few lines: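 Corn starch substrate 0.25–1 mg/mL, inhibitor at 11, 18 and 22 µM. Inhibitor (dissolved in methanol, diluted in 0.1 M sodium phosphate pH 6.9) preincubated with starch at 37 °C for 15 min. Enzyme then added and reaction stopped at 5 min with DNSA reagent. Boiled 5 min and absorbance read at 540 nm. Initial velocity taken from reducing sugar released. Mode assigned by Michaelis–Menten and Lineweaver–Burk analysis, with a buffer-only control.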

In assay [6] the test system is Aspergillus oryzae. The assay is described as follows: Inhibition of Aspergillus oryzae alpha-amylase.
For assay [7], the species on record is Rattus norvegicus. The assay is described as follows: Inhibition of rat intestine alpha-glucosidase assessed as starch digestion up to 370 uM up to 120 mins by turbidity assay.

For orientation: IC50 means the midpoint of a concentration-inhibition curve. In general, Ki refers to a dissociation constant, usually derived from enzyme kinetics or from competition with a known ligand. High values mean lower affinity, low ones higher affinity.

The source made the active and inactive calls. The rule behind the calls is not given here.

Sequence of Alpha-amylase (P00691 whole entry): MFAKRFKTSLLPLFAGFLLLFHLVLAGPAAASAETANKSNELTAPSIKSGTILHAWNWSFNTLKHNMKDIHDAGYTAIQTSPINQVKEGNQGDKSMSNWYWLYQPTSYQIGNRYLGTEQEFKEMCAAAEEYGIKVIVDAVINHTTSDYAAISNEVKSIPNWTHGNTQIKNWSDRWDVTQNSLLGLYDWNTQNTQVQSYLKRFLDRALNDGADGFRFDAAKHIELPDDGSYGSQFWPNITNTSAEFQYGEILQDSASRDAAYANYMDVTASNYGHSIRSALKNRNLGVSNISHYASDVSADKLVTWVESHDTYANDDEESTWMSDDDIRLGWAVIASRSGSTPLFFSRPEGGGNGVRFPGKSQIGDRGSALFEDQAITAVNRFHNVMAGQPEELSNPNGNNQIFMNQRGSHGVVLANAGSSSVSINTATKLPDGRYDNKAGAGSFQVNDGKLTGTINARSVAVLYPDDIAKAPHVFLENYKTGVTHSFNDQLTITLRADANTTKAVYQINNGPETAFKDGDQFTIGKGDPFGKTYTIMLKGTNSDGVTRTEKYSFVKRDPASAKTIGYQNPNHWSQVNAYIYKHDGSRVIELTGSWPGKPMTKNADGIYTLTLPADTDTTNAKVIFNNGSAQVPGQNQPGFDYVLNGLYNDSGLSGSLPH

As to `COc1cc2c(c3c1CC[C@@H](c1ccccc1)O3)[C@H]1c3c(cc(OC(=O)c4cc(O)c(O)c(O)c4)c(C)c3OC)O[C@@](c3ccccc3)(O2)[C@@H]1O`, the IC50 in assay [1] was 12 µM.
Regarding `C[C@@H]1O[C@@H](O[C@@H]2[C@@H](O)[C@H](O)[C@H](O[C@H]3[C@H](O)[C@@H](O)C(O)O[C@@H]3CO)O[C@H]2CO)[C@@H](O)[C@H](O)[C@H]1N[C@H]1C=C(CO)[C@@H](O)[C@H](O)[C@H]1O` (some centres undefined), the inhibition result in assay [2] is “Active”.
On to `COc1cc2c(c3c1CC[C@@H](c1ccccc1)O3)[C@H]1c3c(cc(OS(=O)(=O)O)c(C)c3OC)O[C@@](c3ccccc3)(O2)[C@@H]1O`, for which the inhibition result in assay [3] is “inactive”.
Same read-out and setting: for `COc1cc2c(c3c1CC[C@@H](c1ccccc1)O3)[C@H]1c3c(cc(OC(C)=O)c(C)c3OC)O[C@@](c3ccccc3)(O2)[C@@H]1O` the value was “inactive”.
Consider `COc1cc2c(c3c1CC[C@@H](c1ccccc1)O3)[C@H]1c3c(cc(O)c(C)c3OC)O[C@@](c3ccccc3)(O2)[C@@H]1O`, for which, in assay [1], the 50% inhibitory concentration (IC50) was determined as 23 µM.
`Oc1cc(O)c2c(c1)O[C@@]1(c3ccc(O)c(O)c3)Oc3cc(O)c4c(c3[C@@H]2[C@H]1O)O[C@H](c1ccc(O)c(O)c1)[C@H](O)C4`: the inhibition result in assay [3] is “inactive”.
Take `COc1cc2c(c3c1CC[C@@H](c1ccccc1)O3)[C@@H]1c3c(cc(O)c(C)c3OC)O[C@](c3ccccc3)(O2)[C@H]1O`: the values for the IC50 in assay [4] and in assay [1] were 42 µM and 27 µM, respectively. In assay [5], this compound came in with a Ki of 11.7 µM. In addition, the inhibition result in assay [6] is “inactive”.
Take `COc1cc2c(c3c1CC[C@@H](c1ccccc1)O3)[C@H]1c3c(cc(OC(=O)c4ccccc4)c(C)c3OC)O[C@@](c3ccccc3)(O2)[C@@H]1O`: the inhibition entry in assay [3] was “inactive”.
For the compound `COc1cc2c(c3c1CC[C@@H](c1ccccc1)O3)[C@H]1c3c(cc(O)c(C)c3OC)O[C@@](c3ccccc3)(O2)[C@@H]1O` (mixture of isomers), the inhibition entry in assay [3] is “Active”. Moreover, in assay [7], the inhibition result was “inactive”.
On to `COc1cc2c(c3c1CC[C@@H](c1ccccc1)O3)[C@H]1c3c(cc(OC(=O)c4cc(OC(C)=O)c(OC(C)=O)c(OC(C)=O)c4)c(C)c3OC)O[C@@](c3ccccc3)(O2)[C@@H]1O`, for which the inhibition entry in assay [3] is “inactive”.
